Data from ChEMBL document CHEMBL4732146, “Nitric oxide-donating and reactive oxygen species-responsive prochelators based on 8-hydroxyquinoline as anticancer agents” (Eur J Med Chem, 2021).
Active and inactive are the calls of the source. The calls are words filed in the database; no cut-off is given here.

Assays:
[1] = Metal chelating activity assessed as compound-Cu2+ complex formation measured after 40 mins by calcein dye based fluorescence assay; details: dose 10-50 µM
Outline: (§1)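 Calcein (10 µM) in 50 mM HEPES was quenched by 10 µM CuCl₂ (or FeCl₃ for the Fe³⁺ arm). Chelator was added from DMSO stock to a final 10 or 50 µM and incubated 40 min at room temperature. Recovery rate was calculated from fluorescence (λex 485 / λem 520 nm); n = 3.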

PANC-1 [2] = test: Cytotoxicity against human PANC-1 cells assessed as reduction in cell viability at 10 uM measured after 48 hrs by MTT assay; assay type: functional, cell-based
Outline: (§2)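 MTT assay with 48 h compound exposure at 10 or 20 µM. Cells seeded 6 × 10⁴ per well and grown 24 h beforehand. MTT 4 h, DMSO solubilisation, A490 read. Percent cell death given as mean ± SD, n = 3.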

A549 = test: Cytotoxicity against human A549 cells assessed as reduction in cell viability at 10 to 20 uM measured after 48 hrs by MTT assay; assay type: functional, cell-based; details: dose 10-20 µM
HeLa = test: Cytotoxicity against human HeLa cells assessed as reduction in cell viability at 10 to 20 uM measured after 48 hrs by MTT assay; assay type: functional, cell-based; details: dose 10-20 µM
[3] = Metal chelating activity assessed as compound-Fe3+ complex formation measured after 40 mins by calcein dye based fluorescence assay; details: dose 10-50 µM; outline: as §1
MCF7 = test: Cytotoxicity against human MCF7 cells assessed as reduction in cell viability at 10 to 20 uM measured after 48 hrs by MTT assay; assay type: functional, cell-based; details: dose 10-20 µM; outline: as §2
HepG2 = test: Cytotoxicity against human HepG2 cells assessed as reduction in cell viability at 10 to 20 uM measured after 48 hrs by MTT assay; assay type: functional, cell-based; details: dose 10-20 µM; outline: as §2
PANC-1 [4] = test: Cytotoxicity against human PANC-1 cells assessed as reduction in cell viability at 20 uM measured after 48 hrs by MTT assay relative to control; assay type: functional; outline: as §2

Activity [1]	Activity [3]	SMILES	Activity (PANC-1 [2])	Activity (A549)	Activity (HeLa)	Activity (MCF7)	Activity (HepG2)	Activity (PANC-1 [4])
Dose-dependent effect	Dose-dependent effect	O=C(c1ccc2cccc(O)c2n1)N1CCN(CCOc2no[n+]([O-])c2S(=O)(=O)c2ccccc2)CC1	Active	Active	Active	Active	Active	Active
Dose-dependent effect	Dose-dependent effect	O=C(/C=C\c1ccc2cccc(O)c2n1)N1CCN(CCOc2no[n+]([O-])c2S(=O)(=O)c2ccccc2)CC1	Active	Active	Active	Active	Active	Active
Dose-dependent effect	Dose-dependent effect	O=C(/C=C/c1ccc2cccc(O)c2n1)NCCCOc1no[n+]([O-])c1S(=O)(=O)c1ccccc1	Active	Active	Active	Active	Active	Active
Dose-dependent effect	Dose-dependent effect	O=C(/C=C/c1ccc2cccc(O)c2n1)NCCOc1no[n+]([O-])c1S(=O)(=O)c1ccccc1	Active	Active	Active	Active	Active	Active
Dose-dependent effect	Dose-dependent effect	O=C(NCCOc1no[n+]([O-])c1S(=O)(=O)c1ccccc1)c1ccc2cccc(O)c2n1	Active	Active	Active	Active	Active	Active
Dose-dependent effect	Dose-dependent effect	O=C(/C=C\c1ccc2cccc(O)c2n1)N1CCC(Oc2no[n+]([O-])c2S(=O)(=O)c2ccccc2)CC1	Active	Active	Active	Active	Active	Active
